Assay outcomes: PubChem BioAssay, several laboratories
Shown are actives, neighbours in structure and some others; about 2.3% of the full set was active somewhere.
PP5 primary: PP5 phosphatase inhibitors, primary screen, biochemical, fluorescence | Serine/threonine-protein phosphatase 5 (Homo sapiens), P53041 | purified PP5c, OMFP substrate fluorescence | inhibition, % at 6.7 µM | hit rate 0.18% among 320,000;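 active = inhibition above the campaign's mean inhibition across all tested compounds plus 3 SD, cut at about 9.5% in these data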;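 note: 0% = DMSO only and 100% = 100 µM cantharidin control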
PREPL inh: PREPL enzyme inhibitors, primary screen, biochemical, fluorescence polarization. recombinant PREPL, fluorescence polarization activity-based probe. inhibition, % at 5.96 µM. hit rate 0.68% among 320,000. AID 2751, 2010;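 note: 0% = enzyme with DMSO and 100% = wells lacking enzyme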
PP1 inh: PP1-alpha phosphatase inhibitors, primary screen, counter-screen for PP5 inhibitor project, biochemical, fluorescence, OMFP substrate, single point. purified PP1alpha. hit rate 0.9% among 320,000. AID 2235, 2010. inhibition, % at 6.7 µM;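 active = inhibition above the mean inhibition of all tested compounds plus 3 SD, computed separately for each screening campaign, cut at about 15% in these data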
Target sequence (P62136 whole entry, looked up): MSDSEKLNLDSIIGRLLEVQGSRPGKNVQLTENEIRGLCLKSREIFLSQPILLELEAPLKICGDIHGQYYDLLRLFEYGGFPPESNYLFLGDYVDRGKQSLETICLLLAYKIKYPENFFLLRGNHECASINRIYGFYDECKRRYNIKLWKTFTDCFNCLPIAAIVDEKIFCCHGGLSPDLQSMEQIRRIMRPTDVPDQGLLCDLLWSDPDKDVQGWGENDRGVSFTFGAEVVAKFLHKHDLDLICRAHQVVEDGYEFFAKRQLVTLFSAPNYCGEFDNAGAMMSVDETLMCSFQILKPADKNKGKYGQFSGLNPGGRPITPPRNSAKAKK
UCH37 inh: inhibitors of human UCH37 deubiquitinase, primary screen, biochemical, Ub-AMC cleavage, fluorescence. Ubiquitin carboxyl-terminal hydrolase isozyme L5 (Homo sapiens), Q9Y5K5. purified proteasome/UCH37. inhibition, % (concentration not given with the values). hit rate 0.33% among 330,000. AID 588478, 2011;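 active = mean inhibition over replicate wells above about 20%, limit read from the data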;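 note: 0% = compound-free wells with enzyme and 100% = wells lacking proteasome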
Target sequence (Q9Y5K5 whole entry, looked up): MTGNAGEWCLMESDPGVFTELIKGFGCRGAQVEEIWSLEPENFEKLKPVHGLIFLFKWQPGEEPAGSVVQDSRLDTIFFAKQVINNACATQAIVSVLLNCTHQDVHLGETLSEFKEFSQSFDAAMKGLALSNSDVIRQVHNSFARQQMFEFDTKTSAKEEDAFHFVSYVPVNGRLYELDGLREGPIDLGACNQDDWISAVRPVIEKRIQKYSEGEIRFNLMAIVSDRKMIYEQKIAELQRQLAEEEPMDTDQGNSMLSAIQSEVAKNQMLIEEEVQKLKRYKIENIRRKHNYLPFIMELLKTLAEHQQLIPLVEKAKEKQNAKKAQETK
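Reagent: Ub-AMC substrate; assay system: Proteasome-associated human UCH37 deubiquitinase; controls: no-proteasome and no-compound wells; read-out: % inhibition of Ub-AMC cleavage fluorescence; timing: 30 min preincubation with enzyme, 25 min cleavage at room temperature; signal: AMC fluorescence from Ub-AMC cleavage, excitation 355 nm, emission 460 nm; buffer or medium: Tris-HCl pH 7.4 plus ovalbumin, ATP-MgCl2, DTT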
Fh CTSL1 inh: Fasciola hepatica cathepsin L1 inhibitors, primary screen, counter-screen for PFM18AAP inhibitor project, biochemical, QFRET, fluorogenic peptide substrate. recombinant F. hepatica cathepsin L1, Z-Leu-Arg-MCA fluorescence. inhibition, % at 5.96 µM. hit rate 0.49% among 300,000. AID 1906, 2009;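 active = inhibition above the mean of all tested compounds plus 3 SD, set per screening campaign, cut at about 17% in these data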;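 note: 0% = plate median of test compound wells and 100% = 1 µM Z-Phe-Ala-diazomethylketone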
UBC13 inh: UBC13 polyubiquitin chain formation inhibitors, primary screen, biochemical, TR-FRET, uHTS; inhibition, % at 20 µM; Ubiquitin-conjugating enzyme E2 N (Homo sapiens), P61088; hit rate 0.47% among 330,000; in the data active = inhibition above about 45%, passing the limit was not always enough
PP1 confirm: PP1 phosphatase inhibitors, confirmation, biochemical, fluorescence, OMFP substrate, triplicate | AID 2358, 2010 | inhibition, % at 6.7 µM | hit rate 52% among 1,900 | purified PP1alpha | shares compounds with PP1 inh;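 active = mean PP1 inhibition above a set limit taken from the earlier primary screen, cut at about 15% in these data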
PP5 inh counter: PP5 phosphatase inhibition by PP1 hits, confirmation, counter-screen for PP1 inhibitor project, biochemical, fluorescence, triplicate. inhibition, % at 6.7 µM. purified PP5c, OMFP fluorescence. shares compounds with PP1 inh. hit rate 4% among 1,900;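 active = mean PP5 inhibition over triplicate wells above about 9.5% taken from the earlier PP1 screen, limit read from the data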
PREPL confirm: human PREPL enzyme inhibitors, confirmation, biochemical, fluorescence polarization. recombinant PREPL, fluorescence polarization activity probe. shares compounds with PREPL inh. hit rate 67% among 2,000. inhibition, % at 5.96 µM;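 note: 0% = protein with DMSO and 100% = wells lacking protein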
Casp3 UBC13 ctr: CASP3 inhibitor validation, counterassay for project on UBE2N polyubiquitination blockers, biochemical, one dose | Recombinant caspase-3, Caspase-Glo 3/7 luminescence, 60 min | hit rate 4% among 1,400 | inhibition, % at 20 µM | shares compounds with UBC13 inh;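 active = mean inhibition across replicates above about 26%, limit read from the data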;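 note: plate controls were DMSO with caspase-3 for no effect and DMSO wells lacking enzyme for full effect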
UBC13 confirm: UBC13 polyubiquitination inhibitors, single-point retest, confirmation, biochemical, TR-FRET, single concentration. shares compounds with UBC13 inh. inhibition, % at 10 µM. hit rate 68% among 1,400; in the data active = inhibition above about 45%
* marks the source's active call; other numbers are inactive results. Cut-off read from the data, not from the text of the source, unless noted: active = inhibition above about 43%; inactive = the rest.

`CNC(=S)NN=Cc1cn(CCOc2cccc(OC)c2)c2ccccc12` gave UCH37 inh 3.3.
`C#CCOCCOCCOCCNc1nc(N2CCN(C(=O)CCCCCCCCCCNC(=O)Cn3cc(CCCCCN)nn3)CC2)nc(N2CCN(C(=O)CCCCCCCCCCNC(=O)[C@@H](CCSC)n3cc(CCO)nn3)CC2)n1` gave PP5 primary 0.8, PREPL inh 41.3, PP1 inh 35.5*, Fh CTSL1 inh 10.1, UBC13 inh 118.8*, PP1 confirm 41.2*, PP5 inh counter -0.5, Casp3 UBC13 ctr -2.2 and UBC13 confirm 124.7*.
Screening N#C/C(=C/c1cn(-c2ccccc2)nc1-c1cccc(OCc2ccccc2)c1)C(=O)NCCCn1ccnc1 returned PP5 primary 1.4, PREPL inh -7.8, PP1 inh 21.3*, UCH37 inh -43.5, Fh CTSL1 inh -1.6, UBC13 inh 48.1*, PP1 confirm 12.7, PP5 inh counter 0.9, Casp3 UBC13 ctr -1.2 and UBC13 confirm 55.6*.
COc1ccc(OCC(=O)Nc2ccc(N3CCN(C(=O)c4ccco4)CC3)cc2)cc1 was read as PP5 primary -2.5, PREPL inh 25.6, PP1 inh -1.4, UCH37 inh -1.9, Fh CTSL1 inh 5.0 and UBC13 inh 1.0.
Screening CCOC(=O)C=c1sc(=Cc2ccc(C#N)cc2)c(=O)n1CC(=O)NCc1ccco1 returned UCH37 inh -4.4.
Screening Fc1ccc(Nc2nc(NCc3ccco3)c3ccccc3n2)cc1 returned PP5 primary 3.2, PREPL inh 10.4, PP1 inh 19.7*, UCH37 inh -96.9, Fh CTSL1 inh 0.5, UBC13 inh 53.8*, PP1 confirm -0.9, PP5 inh counter -0.4, Casp3 UBC13 ctr 0.9 and UBC13 confirm 73.8*.
`c1ccc(CNc2nc(-c3ccccn3)nc3ccccc23)cc1` gave PP5 primary -0.3, PREPL inh 67.3*, PP1 inh 39.2*, UCH37 inh 3.0, Fh CTSL1 inh 7.5, UBC13 inh 11.3, PP1 confirm 40.3*, PP5 inh counter 0.6 and PREPL confirm 63.8*.
Screening CCn1cnc2cc(NCc3ccc(N(C)C)cc3)ccc21 returned PP5 primary -1.1, PREPL inh 27.3, PP1 inh 2.6, UCH37 inh -1.3, Fh CTSL1 inh -1.0 and UBC13 inh -0.2.
`CCOC(=O)C(=O)NN=Cc1ccco1` gave UCH37 inh 7.6.
Cc1ccc(-c2nn(-c3ccccc3)cc2/C=C(\C#N)C(=O)NCc2ccccc2)cc1 was read as PP5 primary -1.0, PREPL inh 1.4, PP1 inh -2.2, UCH37 inh -171.0, Fh CTSL1 inh -0.8 and UBC13 inh 4.0.
CCOC(=O)c1cc(-c2ccccc2)nc2c1c(C)nn2-c1ccccn1 was read as PP5 primary 1.4, PREPL inh -6.4, PP1 inh 30.6*, UCH37 inh -122.5, Fh CTSL1 inh 3.2, UBC13 inh 61.8*, PP1 confirm 31.5*, PP5 inh counter -3.0, Casp3 UBC13 ctr 1.0 and UBC13 confirm 44.9.
`c1ccc(CNc2nc(NCc3ccccc3)c3ccccc3n2)cc1` gave PP5 primary 3.8, PREPL inh 29.0, PP1 inh 34.1*, UCH37 inh -48.0, Fh CTSL1 inh -3.7, UBC13 inh 75.1*, PP1 confirm 23.4*, PP5 inh counter 1.9, Casp3 UBC13 ctr -1.3 and UBC13 confirm 91.7*.
Screening NC(=NCCCCCCN=C(N)/N=C(\N)Nc1ccc(Cl)cc1)/N=C(\N)Nc1ccc(Cl)cc1 returned PP5 primary 4.8, PREPL inh -2.0, PP1 inh 20.3*, UCH37 inh 2.1, Fh CTSL1 inh -0.7, UBC13 inh 110.8*, PP1 confirm 5.0, PP5 inh counter -0.1, Casp3 UBC13 ctr -1.6 and UBC13 confirm 118.3*.
`CCOC(=O)N1CCN(C(=O)C2CCC(CNS(=O)(=O)c3ccccc3)CC2)CC1` (stereo not given) gave PP5 primary 1.9, PREPL inh 7.1, PP1 inh 3.8, UCH37 inh -2.5, Fh CTSL1 inh -1.1 and UBC13 inh -3.5.
For C#CCOCCOCCOCCNc1nc(N2CCN(C(=O)CCCCCCCCCCNC(=O)Cn3cc(CCCCCN)nn3)CC2)nc(N2CCN(C(=O)CCCCCCCCCCNC(=O)Cn3cc(CCCCCN)nn3)CC2)n1 the results were PP5 primary 0.5, PREPL inh 63.6*, PP1 inh 32.7*, Fh CTSL1 inh 9.9, UBC13 inh 117.6*, PP1 confirm 8.8, PP5 inh counter -5.9, PREPL confirm 62.3*, Casp3 UBC13 ctr -0.6 and UBC13 confirm 120.6*.
For COc1ccc(NC(=O)CSc2nc3nc(C)cc(C)c3c(=O)[nH]2)cc1 the results were PP5 primary 9.0, PREPL inh 45.2*, PP1 inh 77.5*, Fh CTSL1 inh 11.8, UBC13 inh 1.0, PP1 confirm -2.5, PP5 inh counter -2.2 and PREPL confirm 0.8.
For Cc1ccc(-c2c(C(=O)NN=Cc3cccs3)nnn2-c2nonc2N)cc1 the results were UCH37 inh 3.7.
`Clc1ccc(NN=Cc2cccnc2)cc1` gave UCH37 inh 7.7.
